Results from ChEMBL document CHEMBL4024793, “Development of Stem-Cell-Mobilizing Agents Targeting CXCR4 Receptor for Peripheral Blood Stem Cell Transplantation and Beyond” (J Med Chem, 2018).
Calls of active or inactive are those of the source. The rule behind the calls is not given here.

Columns and labels:
[1] = Acute toxicity in sc dosed C57BL/6 mouse assessed as maximum tolerated dose by measuring mortality; type: organism-based; details: in vivo
Outline: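 Male C57BL/6 or ICR mice (n = 3/group) dosed subcutaneously with escalating doses, low to high; MTD taken as highest dose giving zero mortality (0/3).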

[2] = test system: Rattus norvegicus; assay: Cardiotoxicity in Sprague-Dawley rat assessed as effect on heart weight at 50 mg/kg/day, sc administered for 14 days relative to control; type: toxicity, organism-based; details: in vivo, 336 h
Outline: (§1)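 Non-GLP 14-day repeated-dose study in SD rats given 50 mg/kg/day SC. Major organs (liver, kidney, lung, heart) compared with vehicle for size, weight and colour. Blood analysed for hematological and biochemical parameters.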

[3] = test system: Mus musculus; assay: Induction of hematopoietic stem cell mobilization in C57BL/6 mouse assessed as induction of movement of HSCs and EPCs into peripheral circulation at 35 mg/kg, sc measured after 2 hrs by flow cytometric analysis relative to control; type: functional
[4] = biological target: Voltage-gated inwardly rectifying potassium channel KCNH2 (Homo sapiens, UniProt Q12809); assay: Inhibition of human ERG expressed in CHO cells up to 100 uM by automated patch-clamp assay; type: cell-based
Outline: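 hERG liability examined by patch-clamp at concentrations up to 100 μM.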

[5] = test system: Rattus norvegicus; assay: Toxicity in Sprague-Dawley rat assessed as effect on lung size at 50 mg/kg/day, sc administered for 14 days relative to control; type: organism-based; details: in vivo, 336 h; outline: as §1
[6] = test system: Mus musculus; assay: In vivo antagonist activity at CXCR4 in C57BL/6 mouse assessed as induction of monocytes molization at 35 mg/kg, sc measured after 2 hrs relative to AMD3100; type: functional; parameters: scale not given: the % may be the effect or the level left
Outline: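 C57BL/6 mice given a single SC injection at 6 or 35 mg/kg. Blood collected 2 h after dosing and analysed for total white blood cells, neutrophils, lymphocytes and monocytes.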

[7] = biological target: C-X-C chemokine receptor type 2 (Homo sapiens) (UniProt P25025); assay: Antagonist activity at human CXCR2 expressed in CHOK1 cells assessed as inhibition of interleukin-8-induced cAMP accumulation at 10 uM preincubated for 30 mins followed agonist addition measured after 30 to 60 mins; type: functional, cell-based
Outline: (§2)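 GPCR cAMP assay with a single test concentration of 10 μM; result expressed as percentage inhibition for each chemokine receptor.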

[8] = biological target: Chemokine XC receptor 1 (Homo sapiens) (UniProt P46094); assay: Antagonist activity at human XCR1 expressed in CHOK1 cells assessed as inhibition of lymphotactin-induced cAMP accumulation at 10 uM preincubated for 30 mins followed agonist addition measured after 30 to 60 mins; type: functional, cell-based; outline: as §2
[9] = test system: Rattus norvegicus; assay: Hepatotoxicity in Sprague-Dawley rat assessed as effect on liver weight at 50 mg/kg/day, sc administered for 14 days relative to control; type: toxicity, organism-based; details: in vivo, 336 h; outline: as §1
[10] = test system: Rattus norvegicus; assay: Cardiotoxicity in Sprague-Dawley rat assessed as effect on heart size at 50 mg/kg/day, sc administered for 14 days relative to control; type: toxicity, organism-based; details: in vivo, 336 h; outline: as §1
[11] = Cytotoxicity against human Detroit 551 cells; type: cell-based
[12] = test system: Mus musculus; assay: Induction of hematopoietic stem cell mobilization in C57BL/6 mouse PBMC assessed as increase in CFU-GM colonies at 35 mg/kg, sc administered on day 5 post G-CSF addition measured after 2 hrs post dose by colony forming assay; type: functional, organism-based
Outline: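 Male C57BL/6 mice received G-CSF 100 µg/kg SC daily for 4 days. On day 5 they received G-CSF plus compound SC (6 or 35 mg/kg). Heparinized blood taken 2 h later; PBMCs isolated and cultured in methylcellulose medium for 10–14 days. CFU-GM colonies (aggregates of ≥50 cells) counted under an inverted microscope. 8–12 mice per group; mean ± SEM; t test against G-CSF alone.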

[13] = biological target: Cytochrome P450 2C9 (Homo sapiens, UniProt P11712); assay: Inhibition of human liver microsomal CYP2C9; type: ADME
[14] = biological target: Cytochrome P450 2D6 (Homo sapiens, UniProt P10635); assay: Inhibition of human liver microsomal CYP2D6; type: ADME
[15] = biological target: C-C chemokine receptor type 6 (Homo sapiens) (UniProt P51684); assay: Antagonist activity at human CCR6 expressed in CHOK1 cells assessed as inhibition of CCL20-induced cAMP accumulation at 10 uM preincubated for 30 mins followed agonist addition measured after 30 to 60 mins; type: functional, cell-based; outline: as §2
[16] = biological target: T1, C-X-C chemokine receptor type 4 (Homo sapiens, UniProt P61073); assay: Displacement of [125I]CXCL12 from human CXCR4 expressed in HEK293 cell membranes after 1.5 hrs by Topcount method
[17] = test system: Rattus norvegicus; assay: Toxicity in Sprague-Dawley rat assessed as effect on lung weight at 50 mg/kg/day, sc administered for 14 days relative to control; type: organism-based; details: in vivo, 336 h; outline: as §1
[18] = Cmax in C57BL/6 mouse at 6 mg/kg, sc measured up to 4 hrs post dose by LC-MS/MS analysis; type: ADME, organism-based; parameters: dose 6 mg/kg, route subcutaneous; details: in vivo
Outline: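 Male C57BL/6 mice (23.4–25.4 g), quarantined one week, non-fasted, n = 3; single SC dose of 6 mg/kg in 100% saline. Blood taken by cardiac puncture at 0, 0.03, 0.08, 0.25, 1, 1.5, 2 and 4 h and stored at -80 °C. Plasma analysed by LC–MS/MS; parameters from non-compartmental analysis; mean ± SD.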

[19] = test system: Rattus norvegicus; assay: Renal toxicity in Sprague-Dawley rat assessed as effect on kidney size at 50 mg/kg/day, sc administered for 14 days relative to control; type: organism-based; details: in vivo, 336 h; outline: as §1
[20] = biological target: Cytochrome P450 2E1 (Homo sapiens, UniProt P05181); assay: Inhibition of human liver microsomal CYP2E1; type: ADME
[21] = test system: Rattus norvegicus; assay: Toxicity in Sprague-Dawley rat assessed as effect on hematology parameters at 50 mg/kg/day, sc administered for 14 days relative to control; type: organism-based; details: in vivo, 336 h; outline: as §1
[22] = test system: Mus musculus; assay: Induction of hematopoietic stem cell mobilization in C57BL/6 mouse assessed as increase in CFU-GM colonies from PBMC at 35 mg/kg, sc administered on day 5 post 100 ug/kg/day G-CSF addition for 4 days measured after 2 hrs post compound dose by colony forming assay relative to AMD3100; type: functional
Outline: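 Male C57BL/6 mice given G-CSF 100 µg/kg SC daily for 4 days. On day 5, G-CSF was co-injected SC with compound. Heparinized blood taken 2 h later; PBMCs isolated and cultured in methylcellulose medium for 10–14 days. CFU-GM colonies (aggregates of ≥50 cells) counted under an inverted microscope. Mean ± SEM, 8–12 mice per group, t test.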

[23] = biological target: T1, C-X-C chemokine receptor type 4; assay: Antagonist activity at human CXCR4 expressed in CHOK1 cells assessed as inhibition of SDF1a-induced cAMP accumulation at 10 uM preincubated for 30 mins followed agonist addition measured after 30 to 60 mins; type: functional, cell-based; outline: as §2
[24] = test system: Mus musculus; assay: Induction hematopoietic stem cell mobilization in sc dosed C57BL/6 mouse assessed as increase in CXCR4+ cells in blood measured after 2 hrs by APC-conjugated anti-CXCR4 -staining based flow cytometry relative to vehicle control; type: functional; details: C57BL/6, sc, read-out: MED
Outline: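 Male C57BL/6 mice, 8–10 weeks old, given a single SC injection at escalating doses of 1, 6, 20, 35 and 50 mg/kg. Blood collected 2 h later and stained with antibodies including APC-anti-CXCR4. CXCR4⁺ cells counted by flow cytometry, at least 60,000 events per sample. n = 3 per group; mean ± SEM; t test against vehicle.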

[25] = test system: Rattus norvegicus; assay: Renal toxicity in Sprague-Dawley rat assessed as effect on kidney color at 50 mg/kg/day, sc administered for 14 days relative to control; type: organism-based; details: in vivo, 336 h; outline: as §1

T1 sequence (P61073 whole entry): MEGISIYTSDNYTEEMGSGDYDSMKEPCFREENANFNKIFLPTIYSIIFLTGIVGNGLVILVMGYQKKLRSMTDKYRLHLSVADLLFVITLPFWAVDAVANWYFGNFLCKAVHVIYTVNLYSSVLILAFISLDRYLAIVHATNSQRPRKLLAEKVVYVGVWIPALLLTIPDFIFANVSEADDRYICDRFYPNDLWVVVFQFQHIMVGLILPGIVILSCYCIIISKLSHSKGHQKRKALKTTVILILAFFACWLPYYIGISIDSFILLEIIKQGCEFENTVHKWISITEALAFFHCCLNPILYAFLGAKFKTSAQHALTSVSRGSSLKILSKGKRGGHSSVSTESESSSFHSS
Chain of C-C chemokine receptor type 6 (Homo sapiens) (P51684 whole entry): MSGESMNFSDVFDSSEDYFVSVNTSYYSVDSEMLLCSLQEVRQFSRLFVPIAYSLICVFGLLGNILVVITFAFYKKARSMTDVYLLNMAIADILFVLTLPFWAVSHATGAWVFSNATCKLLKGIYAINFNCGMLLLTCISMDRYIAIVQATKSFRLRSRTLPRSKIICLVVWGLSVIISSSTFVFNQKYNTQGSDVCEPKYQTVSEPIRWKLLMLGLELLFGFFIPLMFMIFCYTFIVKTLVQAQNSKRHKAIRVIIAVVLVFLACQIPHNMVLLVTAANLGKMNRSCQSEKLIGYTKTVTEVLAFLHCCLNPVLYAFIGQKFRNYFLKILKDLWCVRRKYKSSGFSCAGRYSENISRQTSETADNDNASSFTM
Chain of Cytochrome P450 2C9 (P11712 whole entry): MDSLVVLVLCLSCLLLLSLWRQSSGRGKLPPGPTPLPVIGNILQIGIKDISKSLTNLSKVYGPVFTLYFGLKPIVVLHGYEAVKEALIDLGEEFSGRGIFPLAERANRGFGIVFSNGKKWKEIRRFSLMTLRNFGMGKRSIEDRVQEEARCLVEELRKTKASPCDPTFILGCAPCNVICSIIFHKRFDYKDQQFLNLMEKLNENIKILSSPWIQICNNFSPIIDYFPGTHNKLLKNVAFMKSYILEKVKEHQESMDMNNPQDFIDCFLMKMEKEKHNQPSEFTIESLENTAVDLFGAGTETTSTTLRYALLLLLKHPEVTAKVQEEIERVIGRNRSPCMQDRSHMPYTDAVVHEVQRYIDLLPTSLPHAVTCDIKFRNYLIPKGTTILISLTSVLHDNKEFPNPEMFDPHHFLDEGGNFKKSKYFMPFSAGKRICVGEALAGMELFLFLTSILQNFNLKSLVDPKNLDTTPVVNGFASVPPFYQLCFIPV
Chain of Cytochrome P450 2D6 (P10635 whole entry): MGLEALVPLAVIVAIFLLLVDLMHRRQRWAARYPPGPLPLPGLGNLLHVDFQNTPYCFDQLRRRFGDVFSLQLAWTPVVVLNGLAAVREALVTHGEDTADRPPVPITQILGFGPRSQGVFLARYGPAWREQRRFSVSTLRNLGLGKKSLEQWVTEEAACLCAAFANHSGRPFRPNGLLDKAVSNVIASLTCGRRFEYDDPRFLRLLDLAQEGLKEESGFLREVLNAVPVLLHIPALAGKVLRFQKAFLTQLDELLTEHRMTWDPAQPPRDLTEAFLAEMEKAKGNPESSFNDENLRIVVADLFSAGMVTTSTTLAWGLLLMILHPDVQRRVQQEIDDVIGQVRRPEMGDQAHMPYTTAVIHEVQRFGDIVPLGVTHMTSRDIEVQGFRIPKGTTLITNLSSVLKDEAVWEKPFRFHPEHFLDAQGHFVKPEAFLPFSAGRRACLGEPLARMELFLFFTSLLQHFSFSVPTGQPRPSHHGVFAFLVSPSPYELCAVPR
Chain of Voltage-gated inwardly rectifying potassium channel KCNH2 (Q12809 whole entry): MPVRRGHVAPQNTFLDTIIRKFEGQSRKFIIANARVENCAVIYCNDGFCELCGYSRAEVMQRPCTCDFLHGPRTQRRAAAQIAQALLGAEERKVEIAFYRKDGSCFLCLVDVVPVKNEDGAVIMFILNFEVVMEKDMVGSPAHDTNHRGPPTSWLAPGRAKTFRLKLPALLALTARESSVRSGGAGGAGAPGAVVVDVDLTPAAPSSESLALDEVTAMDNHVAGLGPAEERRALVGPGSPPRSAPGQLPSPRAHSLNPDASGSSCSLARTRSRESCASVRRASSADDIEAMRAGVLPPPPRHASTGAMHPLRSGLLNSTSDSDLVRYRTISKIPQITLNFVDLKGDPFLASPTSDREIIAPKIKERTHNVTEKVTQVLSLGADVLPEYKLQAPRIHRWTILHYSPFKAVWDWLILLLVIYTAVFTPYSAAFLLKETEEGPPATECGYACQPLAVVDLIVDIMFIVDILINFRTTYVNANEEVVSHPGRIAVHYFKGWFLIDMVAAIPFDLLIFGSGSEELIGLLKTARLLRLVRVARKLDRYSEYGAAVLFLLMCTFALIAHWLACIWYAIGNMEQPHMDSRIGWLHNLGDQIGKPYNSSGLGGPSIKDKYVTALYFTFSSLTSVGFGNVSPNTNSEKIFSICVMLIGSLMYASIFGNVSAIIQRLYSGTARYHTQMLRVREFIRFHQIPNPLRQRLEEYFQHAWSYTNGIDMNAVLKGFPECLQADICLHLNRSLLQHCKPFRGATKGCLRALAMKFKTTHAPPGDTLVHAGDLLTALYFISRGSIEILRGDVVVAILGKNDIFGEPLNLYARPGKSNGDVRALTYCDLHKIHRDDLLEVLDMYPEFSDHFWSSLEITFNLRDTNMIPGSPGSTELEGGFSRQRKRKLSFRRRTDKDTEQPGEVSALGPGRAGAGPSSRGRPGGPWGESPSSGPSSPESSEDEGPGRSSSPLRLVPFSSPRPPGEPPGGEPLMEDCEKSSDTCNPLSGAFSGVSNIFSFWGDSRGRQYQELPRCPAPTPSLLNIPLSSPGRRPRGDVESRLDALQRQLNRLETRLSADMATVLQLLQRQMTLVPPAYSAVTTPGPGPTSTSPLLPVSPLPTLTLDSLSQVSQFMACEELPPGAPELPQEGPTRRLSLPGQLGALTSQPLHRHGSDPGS
Chain of C-X-C chemokine receptor type 2 (Homo sapiens) (P25025 whole entry): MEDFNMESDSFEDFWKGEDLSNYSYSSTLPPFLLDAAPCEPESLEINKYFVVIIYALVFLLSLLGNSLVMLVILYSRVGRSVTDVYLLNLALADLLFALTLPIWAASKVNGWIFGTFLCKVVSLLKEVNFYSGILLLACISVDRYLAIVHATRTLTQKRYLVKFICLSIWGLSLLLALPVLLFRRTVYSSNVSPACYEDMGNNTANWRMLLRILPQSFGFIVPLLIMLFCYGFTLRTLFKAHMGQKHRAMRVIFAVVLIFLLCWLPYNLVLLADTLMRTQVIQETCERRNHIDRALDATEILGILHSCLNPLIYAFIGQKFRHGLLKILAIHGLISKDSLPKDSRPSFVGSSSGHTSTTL
Chain of Cytochrome P450 2E1 (P05181 whole entry): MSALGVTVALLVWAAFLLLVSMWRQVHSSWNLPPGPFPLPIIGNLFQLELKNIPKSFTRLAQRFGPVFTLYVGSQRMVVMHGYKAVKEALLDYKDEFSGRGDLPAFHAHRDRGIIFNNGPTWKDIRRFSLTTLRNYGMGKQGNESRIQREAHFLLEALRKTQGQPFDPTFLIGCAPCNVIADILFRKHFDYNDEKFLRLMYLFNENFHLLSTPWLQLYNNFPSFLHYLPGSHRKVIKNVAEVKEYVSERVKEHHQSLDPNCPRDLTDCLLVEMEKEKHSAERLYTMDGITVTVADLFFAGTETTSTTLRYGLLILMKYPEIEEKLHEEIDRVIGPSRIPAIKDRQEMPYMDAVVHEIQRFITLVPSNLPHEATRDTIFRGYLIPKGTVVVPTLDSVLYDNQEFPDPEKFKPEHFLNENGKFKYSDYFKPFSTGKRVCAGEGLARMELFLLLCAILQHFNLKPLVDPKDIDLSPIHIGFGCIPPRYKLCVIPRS
Chain of Chemokine XC receptor 1 (Homo sapiens) (P46094 whole entry): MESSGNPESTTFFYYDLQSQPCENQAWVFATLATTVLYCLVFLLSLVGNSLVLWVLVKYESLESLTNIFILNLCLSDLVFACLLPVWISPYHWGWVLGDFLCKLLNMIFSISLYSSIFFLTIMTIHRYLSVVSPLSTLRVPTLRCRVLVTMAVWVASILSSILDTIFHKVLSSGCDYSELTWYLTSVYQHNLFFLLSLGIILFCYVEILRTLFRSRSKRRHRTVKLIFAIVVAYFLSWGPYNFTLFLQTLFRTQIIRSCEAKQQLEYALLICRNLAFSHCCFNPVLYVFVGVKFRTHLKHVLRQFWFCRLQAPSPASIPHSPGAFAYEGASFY

Cc1cc(NC2CCN(C(=O)CCNCC(=O)O)CC2)nc(NCc2cn(CCCNCCCNC3CCCCC3)nn2)n1
MTD [1]: 75 mg/kg | Activity [2]: Non-Toxic | fold change (FC) [3]: 7 | inhibition (INH) [4]: Not Active | Activity [5]: Non-Toxic | Activity [6]: 30 - 50% | Efficacy [7]: 0.5% | Efficacy [8]: -2.8% | Activity [9]: Non-Toxic | Activity [10]: Non-Toxic | CC50 [11]: > 100 µM | Activity [12]: Active | IC50 [13]: > 100 µM | IC50 [14]: > 100 µM | Efficacy [15]: -2.2% | IC50 [16]: 0.0342 µM | Activity [17]: Non-Toxic | Cmax [18]: 16400 ng/mL | Activity [19]: Non-Toxic | IC50 [20]: > 100 µM | Activity [21]: Non-Toxic | fold change (FC) [22]: 1.6 | Efficacy [23]: 73.4% | minimal effective dose [24]: 6 mg/kg | Activity [25]: Non-Toxic
